Broadly, the AUC(0-inf) is the area under the concentration-time curve extrapolated to infinity. Read a low AUC(0-inf) as less exposure.

The structures appear in SMILES notation. Entries after “also recorded” stand apart in the source; their conditions may differ.

Series [1] deals with C3(1)-T-antigen tumors. Description: Short-term tumor volume response, C3. Format: in vivo, mice (FVB/n). As to conditions: C3(1)-T-antigen model; for Tumor response (change in tumor volume), in words: 21-day treatment. The method in brief:
(§1)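 FVB/n transgenic mice bred in-house, enrolled at spontaneous mammary tumor onset (~0.5 cm), randomized to treatment or untreated control groups. Injectable agents given i.p. once weekly, three doses over 21 days; oral agents milled into chow, given continuously; combinations at single-agent doses. Caliper and/or ultrasound measurements; volume = (width)² × length/2; response = percent volume change at day 21.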

In series [2] the test system is MMTV-Neu tumors. Description: Short-term tumor volume response, MMTV-Neu GEMM. In kind it is in vivo, mice (FVB/n). As to conditions: MMTV-Neu model; for Tumor response (change in tumor volume), in words: 21-day treatment. In a few lines:
as §1

For series [3], the system named is MMTV-Neu tumors. As to the kind of experiment: Overall survival of tumor-bearing mice, MMTV-Neu. In kind it is in vivo, mice (FVB/n). As to conditions: MMTV-Neu model, single agent.
Series [4] concerns T11/TP53−/− tumors. As to the kind of experiment: Short-term tumor volume response, T11/TP53-/- OST. In kind it is in vivo, mice (BALB/c). As to conditions: T11/TP53−/− model, 14-day treatment.
A short description of series [5]: Paclitaxel pharmacokinetics in plasma and tumor. Format: in vivo, transgenic FVB/n mice bearing the MMTV-Neu transgene.

Consider `C#Cc1cccc(Nc2ncnc3cc(OCCOC)c(OCCOC)cc23)c1` [erlotinib], for which the “Subset of treated mice showing potent activity” value in series [1] is reported as roughly 40%. For the same compound, in series [2], the “Tumor response (change in tumor volume), in words” value is on record as “highly effective”. Moreover, the “Extension of lifespan, in words” value in series [3] is “to some extent”.

In the case of `N.N.O=C([O-])C1(C(=O)[O-])CCC1.[Pt+2]` [carboplatin, Carboplatin], the “Tumor response (change in tumor volume), in words” value in series [1], in series [2] and in series [4] was “modest but significant responses” throughout.

Consider `CS(=O)(=O)CCNCc1ccc(-c2ccc3ncnc(Nc4ccc(OCc5cccc(F)c5)c(Cl)c4)c3c2)o1` [lapatinib], for which the “Tumor response (change in tumor volume), in words” value in series [1] is given as “ineffective”; in series [2] it was “exceptional efficacy; also recorded: highly effective; also recorded: complete tumor regression”; in series [4], “neither erlotinib nor lapatinib were effective”. Also, in series [2] (all tumors), the Tumor regression was roughly 100%. The “Extension of lifespan, in words” value in series [3] is reported as “greatly extended lifespan”. Further, the Median survival in series [3] (untreated median 29 days) came out at 154 days.

On to `CC(=O)O[C@H]1C(=O)[C@@]2(C)[C@H]([C@H](OC(=O)c3ccccc3)[C@]3(O)C[C@H](OC(=O)[C@H](O)[C@@H](NC(=O)c4ccccc4)c4ccccc4)C(C)=C1C3(C)C)[C@]1(OC(C)=O)CO[C@@H]1C[C@@H]2O` [paclitaxel], for which the “Tumor response (change in tumor volume), in words” value in series [1], in series [2] and in series [4] was “no response” in each case. The compound also returned an AUC(0-inf) in series [5] (FVB/n (MMTV-Neu transgenic), mouse, plasma, ip, 10 mg/kg) of 6.3 µg·h/mL. The “AUC0-∞ in tumor” value in series [5] (single IP dose 10 mg/kg, MMTV-Neu mice, tumor) came to 42.4 µg·h/g.
